Source: ChEMBL document CHEMBL5653631, “A Potent and Selective ULK1 Inhibitor Suppresses Autophagy and Sensitizes Cancer Cells to Nutrient Stress” (iScience, 2018)

Experiments:
[1] = molecular target: Fibroblast growth factor receptor 2 (Homo sapiens) (UniProt P21802); experiment: Inhibition of human recombinant FGFR2 at 40 nM related to control ULK1
[2] = molecular target: Cyclin-dependent kinase-like 3 (Homo sapiens) (UniProt Q8IVW4); experiment: Inhibition of human recombinant CDKL3 at 40 nM in presence of ATP by radiometric assay relative to control
[3] = molecular target: Vascular endothelial growth factor receptor 1 (Homo sapiens) (UniProt P17948); experiment: Inhibition of human recombinant FLT1 at 40 nM in presence of ATP by radiometric assay relative to control
Chain of Vascular endothelial growth factor receptor 1 (Homo sapiens) (P17948 whole entry): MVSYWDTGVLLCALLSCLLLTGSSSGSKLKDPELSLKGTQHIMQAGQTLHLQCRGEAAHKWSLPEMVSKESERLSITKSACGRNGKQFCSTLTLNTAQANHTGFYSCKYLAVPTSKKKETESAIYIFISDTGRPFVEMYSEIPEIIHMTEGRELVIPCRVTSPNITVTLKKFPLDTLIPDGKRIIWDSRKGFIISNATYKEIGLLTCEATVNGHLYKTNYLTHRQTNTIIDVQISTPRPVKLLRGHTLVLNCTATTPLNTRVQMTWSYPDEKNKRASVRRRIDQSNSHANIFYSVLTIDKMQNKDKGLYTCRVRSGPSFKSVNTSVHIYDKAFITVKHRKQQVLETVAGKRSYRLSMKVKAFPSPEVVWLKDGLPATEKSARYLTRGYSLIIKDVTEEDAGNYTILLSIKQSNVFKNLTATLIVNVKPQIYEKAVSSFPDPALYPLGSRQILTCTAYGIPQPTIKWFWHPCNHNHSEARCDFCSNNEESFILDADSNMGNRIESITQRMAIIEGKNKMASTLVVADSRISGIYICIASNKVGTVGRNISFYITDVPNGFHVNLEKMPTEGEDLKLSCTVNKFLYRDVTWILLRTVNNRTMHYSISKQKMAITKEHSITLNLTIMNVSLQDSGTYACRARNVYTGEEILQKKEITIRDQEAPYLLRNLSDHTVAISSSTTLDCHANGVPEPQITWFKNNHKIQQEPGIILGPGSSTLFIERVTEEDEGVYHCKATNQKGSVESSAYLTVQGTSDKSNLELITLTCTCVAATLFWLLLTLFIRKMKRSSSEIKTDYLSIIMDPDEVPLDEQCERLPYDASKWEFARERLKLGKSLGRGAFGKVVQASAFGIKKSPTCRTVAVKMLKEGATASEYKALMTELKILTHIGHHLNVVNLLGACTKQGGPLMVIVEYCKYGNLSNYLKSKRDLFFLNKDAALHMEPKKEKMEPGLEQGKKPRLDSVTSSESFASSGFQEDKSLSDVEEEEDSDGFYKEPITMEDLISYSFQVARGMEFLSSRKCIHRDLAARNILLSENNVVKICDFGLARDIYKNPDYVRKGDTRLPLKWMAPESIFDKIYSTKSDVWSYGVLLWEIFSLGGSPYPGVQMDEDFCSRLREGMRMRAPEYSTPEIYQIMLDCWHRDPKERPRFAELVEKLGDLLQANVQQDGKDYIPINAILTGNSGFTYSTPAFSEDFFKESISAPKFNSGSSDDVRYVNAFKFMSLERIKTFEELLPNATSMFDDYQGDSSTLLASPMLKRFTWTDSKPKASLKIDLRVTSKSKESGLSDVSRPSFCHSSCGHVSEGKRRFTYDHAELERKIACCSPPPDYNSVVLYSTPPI

[4] = organism: Homo sapiens; experiment: Inhibition of human recombinant ABL at 40 nM in presence of ATP by radiometric assay relative to control
Outline: (§1)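 Radiometric activity assays in a panel of 327 human recombinant kinases, each run in duplicate at one inhibitor concentration. Activity remaining is expressed as percent of vehicle control, and percent inhibition is calculated as 100% minus percent activity remaining.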

[5] = molecular target: Tyrosine-protein kinase Blk (Homo sapiens) (UniProt P51451); experiment: Inhibition of human recombinant BLK at 40 nM related to control ULK1; outline: as §1
Chain of Tyrosine-protein kinase Blk (Homo sapiens) (P51451 2-505 limits assumed): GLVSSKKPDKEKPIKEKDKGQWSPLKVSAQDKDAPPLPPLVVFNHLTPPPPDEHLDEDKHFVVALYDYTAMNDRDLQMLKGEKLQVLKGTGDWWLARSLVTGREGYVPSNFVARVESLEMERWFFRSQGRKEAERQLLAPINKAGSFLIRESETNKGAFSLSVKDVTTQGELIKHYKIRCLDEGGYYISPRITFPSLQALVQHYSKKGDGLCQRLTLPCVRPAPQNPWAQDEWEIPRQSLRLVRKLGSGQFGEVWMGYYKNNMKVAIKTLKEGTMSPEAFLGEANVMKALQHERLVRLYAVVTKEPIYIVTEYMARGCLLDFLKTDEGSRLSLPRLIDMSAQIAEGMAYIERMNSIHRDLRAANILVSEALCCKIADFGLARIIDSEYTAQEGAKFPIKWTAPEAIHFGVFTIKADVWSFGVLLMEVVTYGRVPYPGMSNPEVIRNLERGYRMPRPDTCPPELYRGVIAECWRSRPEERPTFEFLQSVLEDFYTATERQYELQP

[6] = molecular target: Calcium/calmodulin-dependent protein kinase type II subunit gamma (Homo sapiens) (UniProt Q13555); experiment: Inhibition of human recombinant CaMK2g at 40 nM related to control ULK1
Chain of Calcium/calmodulin-dependent protein kinase type II subunit gamma (Homo sapiens) (Q13555 whole entry): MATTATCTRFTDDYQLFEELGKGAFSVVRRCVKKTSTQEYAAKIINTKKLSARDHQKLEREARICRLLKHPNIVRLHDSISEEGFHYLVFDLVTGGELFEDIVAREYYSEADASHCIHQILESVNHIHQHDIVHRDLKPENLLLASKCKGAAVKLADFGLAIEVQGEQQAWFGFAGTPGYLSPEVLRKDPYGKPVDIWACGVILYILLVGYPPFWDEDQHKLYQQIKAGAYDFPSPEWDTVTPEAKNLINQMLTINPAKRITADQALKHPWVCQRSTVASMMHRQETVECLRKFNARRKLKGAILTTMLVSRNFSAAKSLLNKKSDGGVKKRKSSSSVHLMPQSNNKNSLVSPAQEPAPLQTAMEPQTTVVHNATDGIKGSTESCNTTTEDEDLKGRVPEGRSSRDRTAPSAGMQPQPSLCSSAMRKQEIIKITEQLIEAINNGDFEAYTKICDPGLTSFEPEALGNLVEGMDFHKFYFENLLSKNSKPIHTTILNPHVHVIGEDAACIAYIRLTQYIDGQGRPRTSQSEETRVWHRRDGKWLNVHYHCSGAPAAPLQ

[7] = molecular target: Mitogen-activated protein kinase 10 (Homo sapiens) (UniProt P53779); experiment: Inhibition of human recombinant JNK3 at 40 nM in presence of ATP by radiometric assay relative to control
[8] = molecular target: Tyrosine-protein kinase Lyn (Homo sapiens) (UniProt P07948); experiment: Inhibition of human recombinant LYN at 40 nM related to control ULK1
Chain of Tyrosine-protein kinase Lyn (Homo sapiens) (P07948 2-512 limits assumed): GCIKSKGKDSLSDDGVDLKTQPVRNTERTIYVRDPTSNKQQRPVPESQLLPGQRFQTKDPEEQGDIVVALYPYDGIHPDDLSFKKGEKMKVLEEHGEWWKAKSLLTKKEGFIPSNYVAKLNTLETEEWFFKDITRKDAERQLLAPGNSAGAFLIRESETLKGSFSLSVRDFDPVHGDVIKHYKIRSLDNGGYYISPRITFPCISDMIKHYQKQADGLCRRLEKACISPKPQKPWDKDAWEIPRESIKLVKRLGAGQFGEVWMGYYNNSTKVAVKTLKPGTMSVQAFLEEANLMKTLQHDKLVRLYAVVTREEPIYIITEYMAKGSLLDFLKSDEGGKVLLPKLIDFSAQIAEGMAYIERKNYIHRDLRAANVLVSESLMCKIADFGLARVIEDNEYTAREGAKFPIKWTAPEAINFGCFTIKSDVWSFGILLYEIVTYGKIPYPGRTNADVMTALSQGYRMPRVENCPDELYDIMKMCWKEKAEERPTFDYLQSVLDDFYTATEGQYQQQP

[9] = molecular target: T1, Tyrosine-protein kinase ITK/TSK (Homo sapiens) (UniProt Q08881); experiment: Inhibition of human recombinant ITK at 15 nM related to control ULK1
T1 sequence (whole entry): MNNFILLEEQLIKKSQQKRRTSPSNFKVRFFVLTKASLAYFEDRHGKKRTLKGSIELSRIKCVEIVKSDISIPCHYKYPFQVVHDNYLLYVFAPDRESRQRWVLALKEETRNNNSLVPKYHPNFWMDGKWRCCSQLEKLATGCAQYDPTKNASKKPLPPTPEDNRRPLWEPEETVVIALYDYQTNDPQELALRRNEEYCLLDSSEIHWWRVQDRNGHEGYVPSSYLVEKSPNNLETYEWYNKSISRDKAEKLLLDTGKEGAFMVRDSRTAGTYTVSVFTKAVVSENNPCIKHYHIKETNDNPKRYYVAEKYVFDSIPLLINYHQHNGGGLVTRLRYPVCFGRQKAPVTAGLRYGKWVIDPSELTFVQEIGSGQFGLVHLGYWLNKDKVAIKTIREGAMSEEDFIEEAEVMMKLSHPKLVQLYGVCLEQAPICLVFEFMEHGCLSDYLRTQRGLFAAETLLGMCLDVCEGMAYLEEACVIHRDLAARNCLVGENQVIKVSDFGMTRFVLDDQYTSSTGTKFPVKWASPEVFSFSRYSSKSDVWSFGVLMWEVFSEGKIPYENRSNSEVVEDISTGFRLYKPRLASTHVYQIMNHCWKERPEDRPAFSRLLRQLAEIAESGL

[10] = molecular target: Cyclin-dependent kinase 4 (Homo sapiens) (UniProt P11802); experiment: Inhibition of human recombinant CDK4 at 15 nM related to control ULK1
Chain of Cyclin-dependent kinase 4 (Homo sapiens) (P11802 whole entry): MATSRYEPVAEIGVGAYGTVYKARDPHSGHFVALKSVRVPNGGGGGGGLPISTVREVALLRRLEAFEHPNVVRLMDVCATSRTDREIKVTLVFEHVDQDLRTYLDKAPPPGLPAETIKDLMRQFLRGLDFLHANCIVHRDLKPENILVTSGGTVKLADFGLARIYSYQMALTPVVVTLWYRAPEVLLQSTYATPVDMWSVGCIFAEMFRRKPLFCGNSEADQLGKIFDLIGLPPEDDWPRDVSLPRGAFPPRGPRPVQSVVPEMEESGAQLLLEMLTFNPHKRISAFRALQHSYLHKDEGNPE

[11] = molecular target: Casein kinase II subunit alpha' (Homo sapiens) (UniProt P19784); experiment: Inhibition of human recombinant CK2a2 at 15 nM in presence of ATP by radiometric assay relative to control
[12] = molecular target: Cell division cycle 7-related protein kinase (Homo sapiens) (UniProt O00311); experiment: Inhibition of human recombinant CDC7 at 15 nM related to control ULK1
[13] = molecular target: Cyclin-dependent kinase 1 (Homo sapiens) (UniProt P06493); experiment: Inhibition of human recombinant CDC2 at 15 nM related to control ULK1
[14] = molecular target: Mitogen-activated protein kinase kinase kinase 10 (Homo sapiens) (UniProt Q02779); experiment: Inhibition of human recombinant MLK2 at 15 nM in presence of ATP by radiometric assay relative to control
[15] = molecular target: Cyclin-dependent kinase 9 (Homo sapiens) (UniProt P50750); experiment: Inhibition of human recombinant CDK9 at 15 nM in presence of ATP by radiometric assay relative to control
Chain of Cyclin-dependent kinase 9 (Homo sapiens) (P50750 whole entry): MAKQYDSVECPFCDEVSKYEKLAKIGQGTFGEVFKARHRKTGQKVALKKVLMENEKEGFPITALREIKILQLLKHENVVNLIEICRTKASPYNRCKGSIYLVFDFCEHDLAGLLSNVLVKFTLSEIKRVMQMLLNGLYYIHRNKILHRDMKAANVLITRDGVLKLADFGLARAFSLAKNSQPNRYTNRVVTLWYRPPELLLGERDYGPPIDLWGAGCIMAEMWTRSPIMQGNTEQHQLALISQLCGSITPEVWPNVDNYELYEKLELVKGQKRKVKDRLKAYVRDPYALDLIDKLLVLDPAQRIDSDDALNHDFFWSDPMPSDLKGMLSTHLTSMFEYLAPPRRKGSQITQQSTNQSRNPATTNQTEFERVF

[16] = molecular target: BDNF/NT-3 growth factors receptor (Homo sapiens) (UniProt Q16620); experiment: Inhibition of human recombinant TRKB at 15 nM in presence of ATP by radiometric assay relative to control
Chain of BDNF/NT-3 growth factors receptor (Homo sapiens) (Q16620 32-822 limits assumed): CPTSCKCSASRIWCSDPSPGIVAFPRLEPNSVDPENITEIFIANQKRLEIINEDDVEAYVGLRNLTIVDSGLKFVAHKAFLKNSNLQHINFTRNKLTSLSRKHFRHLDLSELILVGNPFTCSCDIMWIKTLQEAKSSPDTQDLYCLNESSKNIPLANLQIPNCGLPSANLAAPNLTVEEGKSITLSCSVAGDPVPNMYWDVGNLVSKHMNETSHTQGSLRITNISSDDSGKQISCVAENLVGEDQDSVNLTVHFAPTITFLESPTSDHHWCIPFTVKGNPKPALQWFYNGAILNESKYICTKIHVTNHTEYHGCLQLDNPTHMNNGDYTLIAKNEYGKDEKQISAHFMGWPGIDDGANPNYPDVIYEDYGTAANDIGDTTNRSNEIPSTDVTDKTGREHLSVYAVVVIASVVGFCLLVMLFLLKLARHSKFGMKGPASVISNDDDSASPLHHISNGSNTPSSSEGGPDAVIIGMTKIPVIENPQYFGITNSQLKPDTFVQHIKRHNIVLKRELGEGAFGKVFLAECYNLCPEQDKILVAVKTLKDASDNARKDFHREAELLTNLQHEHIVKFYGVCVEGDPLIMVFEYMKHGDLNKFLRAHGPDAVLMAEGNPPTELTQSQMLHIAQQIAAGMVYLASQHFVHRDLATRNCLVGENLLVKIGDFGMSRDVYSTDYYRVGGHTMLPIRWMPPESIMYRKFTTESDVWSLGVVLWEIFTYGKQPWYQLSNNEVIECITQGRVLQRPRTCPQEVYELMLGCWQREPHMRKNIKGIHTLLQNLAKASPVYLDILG

[17] = molecular target: Serine/threonine-protein kinase MARK1 (Homo sapiens) (UniProt Q9P0L2); experiment: Inhibition of human recombinant MARK1 at 15 nM related to control ULK1
[18] = molecular target: Rhodopsin kinase GRK7 (Homo sapiens) (UniProt Q8WTQ7); experiment: Inhibition of human recombinant GPRK7 at 15 nM related to control ULK1
Chain of Rhodopsin kinase GRK7 (Homo sapiens) (Q8WTQ7 whole entry, looked up): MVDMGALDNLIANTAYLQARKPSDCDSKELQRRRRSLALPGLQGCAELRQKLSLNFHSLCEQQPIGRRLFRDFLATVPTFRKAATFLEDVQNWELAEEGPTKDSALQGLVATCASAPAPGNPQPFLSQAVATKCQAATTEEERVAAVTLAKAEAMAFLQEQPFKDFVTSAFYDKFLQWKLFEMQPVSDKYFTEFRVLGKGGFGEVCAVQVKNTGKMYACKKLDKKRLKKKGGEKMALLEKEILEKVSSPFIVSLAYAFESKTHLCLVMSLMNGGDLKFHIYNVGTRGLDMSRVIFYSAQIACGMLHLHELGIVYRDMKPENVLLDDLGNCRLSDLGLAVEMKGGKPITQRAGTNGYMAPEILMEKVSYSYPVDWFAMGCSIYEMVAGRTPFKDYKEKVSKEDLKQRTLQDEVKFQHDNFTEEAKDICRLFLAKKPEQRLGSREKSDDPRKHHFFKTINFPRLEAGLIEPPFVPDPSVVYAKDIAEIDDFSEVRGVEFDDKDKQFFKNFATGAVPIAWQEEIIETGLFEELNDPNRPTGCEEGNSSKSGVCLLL

[19] = molecular target: Cyclin-dependent kinase 6 (Homo sapiens) (UniProt Q00534); experiment: Inhibition of human recombinant CDK6 at 500 nM related to control ULK1
[20] = molecular target: Tyrosine-protein kinase Yes (Homo sapiens) (UniProt P07947); experiment: Inhibition of human recombinant YES at 500 nM related to control ULK1
[21] = molecular target: T2, Inhibitor of nuclear factor kappa-B kinase subunit epsilon (Homo sapiens) (UniProt Q14164); experiment: Inhibition of human recombinant IKKe at 500 nM related to control ULK1
T2 sequence (whole entry): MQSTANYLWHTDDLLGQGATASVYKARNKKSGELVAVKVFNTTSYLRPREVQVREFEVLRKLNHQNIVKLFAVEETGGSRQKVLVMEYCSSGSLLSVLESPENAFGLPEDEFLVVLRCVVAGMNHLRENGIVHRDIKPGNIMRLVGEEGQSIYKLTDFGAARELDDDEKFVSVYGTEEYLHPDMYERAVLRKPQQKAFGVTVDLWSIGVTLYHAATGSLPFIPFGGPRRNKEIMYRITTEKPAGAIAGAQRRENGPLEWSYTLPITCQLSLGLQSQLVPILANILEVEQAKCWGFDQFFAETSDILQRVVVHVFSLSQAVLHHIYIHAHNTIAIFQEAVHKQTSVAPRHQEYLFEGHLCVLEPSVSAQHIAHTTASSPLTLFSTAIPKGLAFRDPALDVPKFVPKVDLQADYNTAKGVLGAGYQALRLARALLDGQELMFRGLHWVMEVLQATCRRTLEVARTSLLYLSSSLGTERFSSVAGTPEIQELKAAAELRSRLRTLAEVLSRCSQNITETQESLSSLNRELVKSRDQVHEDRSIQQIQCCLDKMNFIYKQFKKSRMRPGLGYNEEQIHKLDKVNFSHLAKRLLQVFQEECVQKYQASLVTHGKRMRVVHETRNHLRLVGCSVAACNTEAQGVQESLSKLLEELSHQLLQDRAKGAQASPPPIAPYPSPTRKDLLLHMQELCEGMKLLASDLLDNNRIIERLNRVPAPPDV

With `O=C(N[C@@H](C1CC1)C(F)(F)F)c1cc(-c2cnn3cc(-c4ccc(F)cc4)cnc23)cs1` as the molecule, how does the fold change (FC) [1] read?
Its fold change (FC) is 0.

And the inhibition [2]?
The inhibition was 39%.

And the inhibition [3]?
The inhibition was 18%.

What about the inhibition [4] of the same molecule?
Its inhibition is 12%.

What about the fold change (FC) [5] of the same molecule?
The fold change (FC) was 0.23.

And the fold change (FC) [6]?
Its fold change (FC) is 0.01.

What about the inhibition [7] of the same molecule?
Its inhibition is 0%.

And the fold change (FC) [8]?
The fold change (FC) was 0.25.

With `CC(C)[C@H](NC(=O)c1cc(-c2cnn3cc(-c4ccc(OCCN5CCCCC5)cc4)cnc23)cs1)C(F)(F)F` as the molecule, how does the fold change (FC) [9] read?
Its fold change (FC) is 0.05.

What about the fold change (FC) [10] of the same molecule?
The fold change (FC) was 0.13.

What about the inhibition [11] of the same molecule?
The inhibition was 5%.

What about the fold change (FC) [12] of the same molecule?
The fold change (FC) was 0.09.

What about the fold change (FC) [13] of the same molecule?
The fold change (FC) was 0.27.

And the inhibition [14]?
The inhibition was 12%.

What about the inhibition [15] of the same molecule?
Its inhibition is 0%.

What about the inhibition [16] of the same molecule?
Its inhibition is 0%.

And the fold change (FC) [17]?
The fold change (FC) was 0.61.

And the fold change (FC) [18]?
Its fold change (FC) is 0.

Which results are given for `CNC(=O)c1ccccc1Oc1nc(Nc2cc(OC)c(OC)c(OC)c2)ncc1Br`?
fold change (FC) [19]: 0; fold change (FC) [20]: 0.89; fold change (FC) [21]: 0
